Values after ≈ are worked out from the molar mass of the structure shown. Like-named read-outs stand apart in the source and are kept apart here. Marks after values point to notes of the source that are not given here.
Assays:
[1] = system: wild-type C. neoformans H99; assay: Growth inhibition; type: cell-based, Cryptococcus neoformans; conditions: for effect of added Ag(I) on MIC: 10 μM supplemental Ag(I); for effect of added Cu(II) on MIC: 10 μM supplemental Cu(II); for effect of added Fe(III) on MIC: 10 μM supplemental Fe(III); for effect of added Zn(II) on MIC: 10 μM supplemental Zn(II); for Minimum inhibitory concentration (MIC) / MIC: 30 °C; for MIC: Cryptococcus neoformans, read-out: Minimum inhibitory concentration (MIC), supplemental [Cu] 1 mM (CuSO4); for effect of supplemental Cu on the growth inhibition by the compound: 1 mM Cu, high compound concentration (100 μM; CQ 50 μM); for growth compared to no treatment at 48 h: 100 μM compound, no supplemental Cu
WT C. neoformans [2] = assay: Fungicidal assay; type: cell-based, Cryptococcus neoformans; conditions: 24 h in liquid culture, PyS 3 μM
[3] = system: ctr1Δctr4Δ mutant strain of C. neoformans; assay: Growth recovery of Cu-import deficient mutant in YPEG medium; type: cell-based, Cryptococcus neoformans; conditions: YPEG medium without supplemental Cu, micromolar compound, 48 h
Conditional Cu [4] = type: binding
Conditional Cu [5] = type: binding; conditions: for competition for Cu(I) with BCA or ferrozine: pH 7.4, anaerobic
[6] = Calcein competition assay for Cu; type: binding; conditions: 100 μM compound; HEPES pH 7.4 and SC medium pH 4.5
[7] = system: C. neoformans wild type, H99 cells; type: cell-based, Cryptococcus neoformans; conditions: SC medium; for cellular metal content compared to the other conditions: 10 μM ligand
Stoichiometry with Cu [8] = type: binding; conditions: 5% DMSO in universal buffer, pH 7.4, anaerobic
Summary of the method: (§1)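 Ligand–Cu mixtures were made in 5% DMSO in Britton–Robinson universal buffer, pH 7.4. Total metal plus ligand concentration was held constant while the Cu mole fraction was varied from 0.1 to 1.0, and samples were read by UV-vis. Ligand stocks were 100 mM in DMSO. For Cu(I), the buffer (0.04 M […], H3PO4, CH3CO2H) was deoxygenated, samples were prepared and measured anaerobically in a glove box, and stock concentration was set by BCA titration at 562 nm.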

Stoichiometry with Cu [9] = type: binding; conditions: 5% DMSO in universal buffer, pH 7.4
Summary of the method: as §1

[10] = cited from earlier work
[11] = pH 7.4; ref Smith, R. M.; Martell, A. E.; Motekaitis, R. J, 2007; cited from earlier work
WT C. neoformans [12] = conditions: with 10 μM Cu; cited from earlier work
[13] = system: ctr1Δctr4Δ mutant strain of C. neoformans; conditions: YPEG medium; cited from earlier work
[14] = no supplemental Cu ([Cu] 0 mM), SC medium, 48 h
[15] = supplemental [Cu] 0.01 mM (CuSO4), SC medium, 48 h
[16] = supplemental [Cu] 1 mM (CuSO4), SC medium, 48 h
[17] = with 10 μM CuSO4, ThM above 6 μM
[18] = conditional, universal buffer pH 7.4, competition with PAR
[19] = negative log of free [Cu] at pH 7.4, total ligand 10 μM, total Cu 1 μM
[20] = conditional, universal buffer pH 7.4, competition with BCA
[21] = 10 μM ligand co-incubated with 10 μM CuSO4, 1 h

SMILES: Cc1occc(=S)c1O [ThM, thiomaltol]
- effect of added Ag(I) on MIC ([1]; 48 h): no effect
- effect of added Cu(II) on MIC ([1]; 48 h): significant decrease
- effect of added Fe(III) on MIC ([1]; 48 h): did not significantly affect
- effect of added Zn(II) on MIC ([1]; 48 h): did not significantly affect
- Minimum inhibitory concentration (MIC) [1, 14]: >100 µM
- MIC in the presence of added Cu ([1]; range over low (10 μM) and high (1 mM) supplemental Cu, SC medium, 48 h): 6 to 25 µM
- Minimum inhibitory concentration (MIC) [1, 15]: 6 µM (≈ 0.853 µg/mL)
- Minimum inhibitory concentration (MIC) [1, 16]: 25 µM (≈ 3.55 µg/mL)
- fungicidal or fungistatic activity (CFU) (WT C. neoformans [2]; [17]): fungicidal
- fungicidal or fungistatic activity (CFU) (WT C. neoformans [2]; without Cu, ThM 100 μM): fungistatic
- restoration of growth of ctr1Δctr4Δ mutant [3]: restored to near wild type levels
- Cu(II) log KML2 (Conditional Cu [4]; [18]): ≥20 ^b
- pCu(II) (Conditional Cu [4]; [19]): ≥15
- Cu(I) log KML2 (Conditional Cu [5]; [20]): 16.4 ± 0.1
- pCu(I) (Conditional Cu [5]; [19]): 12.2
- competition with calcein for Cu(II) [6]: able to compete effectively for Cu(II) at both pH values
- cell-associated Cu, Fe and Zn content ([7]; 10 μM ligand alone, 1 h): Metal accumulation did not occur
- cell-associated Cu, Fe and Zn content [7, 21]: hyper accumulation of Cu, Zn, and Fe
- stoichiometry with Cu(I) (Stoichiometry with Cu [8]): Bis complexes

SMILES: CCN(CC)C(=S)SSC(=S)N(CC)CC [DSF, disulfiram]
- MIC ([1]; 48 h, SC medium, 48 h): 6 µM (≈ 1.78 µg/mL)
- restoration of growth of ctr1Δctr4Δ mutant [3]: restored to near wild type levels

SMILES: Oc1c(I)cc(Cl)c2cccnc12 [CQ, clioquinol]
- effect of supplemental Cu on the growth inhibition by the compound [1]: completely abrogated
- MIC ([1]; 48 h, SC medium, 48 h): > 50 µM
- restoration of growth of ctr1Δctr4Δ mutant [3]: unable to restore growth

SMILES: [O-][n+]1ccccc1S [PyS, pyrithione]
- effect of added Ag(I) on MIC ([1]; 48 h): significantly lowered
- effect of added Cu(II) on MIC ([1]; 48 h): significant decrease
- effect of added Fe(III) on MIC ([1]; 48 h): did not significantly affect
- effect of added Zn(II) on MIC ([1]; 48 h): did not significantly affect
- MIC ([1]; 48 h, SC medium, 48 h): 6 µM (≈ 0.763 µg/mL)
- fungicidal or fungistatic activity (CFU) (WT C. neoformans [2]; [17]): fungicidal
- fungicidal or fungistatic activity (CFU) (WT C. neoformans [2]; without Cu, ThM 100 μM): fungicidal
- restoration of growth of ctr1Δctr4Δ mutant [3]: restored to near wild type levels
- Cu(II) log KML2 (Conditional Cu [4]; pH 7.4): ≥20 ^b
- pCu(II) (Conditional Cu [4]; pH 7.4): ≥15
- Cu(I) log KML2 (Conditional Cu [5]; pH 7.4): 17.1 ± 0.2
- pCu(I) (Conditional Cu [5]; pH 7.4): 12.9
- competition with calcein for Cu(II) [6]: able to compete effectively for Cu(II) at both pH values
- cell-associated Cu, Fe and Zn content ([7]; 10 μM ligand alone, 1 h): Metal accumulation did not occur
- cell-associated Cu, Fe and Zn content [7, 21]: hyper accumulation of Cu, Zn, and Fe
- stoichiometry with Cu(II) (Stoichiometry with Cu [9]): 2L:1Cu(II)
- stoichiometry with Cu(I) (Stoichiometry with Cu [8]): Bis complexes

SMILES: O=S(=O)([O-])c1ccc(-c2nnc(-c3ccccn3)nc2-c2ccc(S(=O)(=O)[O-])cc2)cc1.[Na+].[Na+] [ferrozine]
- log KFz2Cu ([10]; Cu(I) complex): 15.1

SMILES: O=C(O)c1cc(-c2cc(C(=O)O)c3ccccc3n2)nc2ccccc12.O=C(O)c1cc(-c2cc(C(=O)O)c3ccccc3n2)nc2ccccc12.[Cu+] [[Cu^I(BCA)2]^3−]
- Log K ([10]; constant in fitting model, universal buffer pH 7.4 with 5% DMSO): 17.7[45]

SMILES: O=C(O)c1ccc(-n2nc(-c3ccccc3O)nc2-c2ccccc2O)cc1 [deferasirox]
- growth compared to no treatment at 48 h ([1]; SC medium): decrease in growth
- effect of supplemental Cu on the growth inhibition by the compound [1]: reversed

SMILES: Cc1occc(=O)c1O [Mal, maltol]
- restoration of growth of ctr1Δctr4Δ mutant [3]: unable to restore growth
- Cu(II) log KML2 (Conditional Cu [4]; [18]): 12.2 ± 0.3
- pCu(II) (Conditional Cu [4]; [19]): 8.0
- competition for Cu(I) with BCA or ferrozine (Conditional Cu [5]): did not compete
- cell-associated Cu, Fe and Zn content [7, 21]: did not dramatically alter cellular metal content

SMILES: Cc1c(O)c(=S)ccn1C [ThDfp]
- growth compared to no treatment at 48 h ([1]; SC medium): decrease in growth
- effect of supplemental Cu on the growth inhibition by the compound [1]: reversed
- Minimum inhibitory concentration (MIC) [1, 14]: >100 µM
- Minimum inhibitory concentration (MIC) [1, 15]: >100 µM
- Minimum inhibitory concentration (MIC) [1, 16]: >100 µM
- restoration of growth of ctr1Δctr4Δ mutant [3]: unable to restore growth
- Cu(II) log KML2 (Conditional Cu [4]; [18]): ≥20 ^b
- pCu(II) (Conditional Cu [4]; [19]): ≥15
- Cu(I) log KML2 (Conditional Cu [5]; [20]): 16.4 ± 0.2
- pCu(I) (Conditional Cu [5]; [19]): 12.2
- competition with calcein for Cu(II) [6]: able to compete effectively for Cu(II) at both pH values
- cell-associated Cu, Fe and Zn content [7, 21]: did not dramatically alter cellular metal content
- cellular metal content compared to the other conditions ([7]; 1 h): decreased cellular metal content
- stoichiometry with Cu(II) (Stoichiometry with Cu [9]): 2L:1Cu(II)
- stoichiometry with Cu(I) (Stoichiometry with Cu [8]): Bis complexes

SMILES: Cc1cc(-c2ccc(S(=O)(=O)O)cc2)c2ccc3c(-c4ccc(S(=O)(=O)O)cc4)cc(C)nc3c2n1 [BCS, bathocuproine disulfonic acid]
- Minimum inhibitory concentration (MIC) [1, 14]: higher than 100 μM

SMILES: [SH-].[SH-].[S]=[Mo]=[S] [TTM, tetrathiomolybdate]
- growth compared to no treatment at 48 h ([1]; SC medium): decrease in growth
- effect of supplemental Cu on the growth inhibition by the compound [1]: reversed
- Minimum inhibitory concentration (MIC) [1, 14]: higher than 100 μM

SMILES: Cc1c(O)c(=O)ccn1C [Dfp, deferiprone]
- Minimum inhibitory concentration (MIC) [1, 16]: >100 µM
- restoration of growth of ctr1Δctr4Δ mutant [3]: unable to restore growth
- Cu(II) log KML2 (Conditional Cu [4]; [18]): 15.3 ± 0.3
- pCu(II) (Conditional Cu [4]; [19]): 11.1
- competition for Cu(I) with BCA or ferrozine (Conditional Cu [5]): did not compete
- cell-associated Cu, Fe and Zn content [7, 21]: did not dramatically alter cellular metal content
- cellular metal content compared to the other conditions ([7]; 1 h): decreased cellular metal content

SMILES: Oc1cccc2cccnc12 [Compound 8HQ, 8-hydroxyquinoline]
- effect of added Ag(I) on MIC ([1]; 48 h): no effect
- effect of added Cu(II) on MIC ([1]; 48 h): significant decrease
- effect of added Fe(III) on MIC ([1]; 48 h): did not significantly affect
- effect of added Zn(II) on MIC ([1]; 48 h): did not significantly affect
- MIC ([1]; 48 h, SC medium, 48 h): 6 µM (≈ 0.871 µg/mL)
- Minimum inhibitory concentration (MIC) [1, 14]: >100 µM
- pCu(II) (Conditional Cu [4]; pH 7.4): 18.7
- competition with calcein for Cu(II) [6]: largest pH dependence
- Cu(II) log KML2 [11]: 22.9 ± 0.1 ^a
- fungicidal activity (viable fungi) (WT C. neoformans [12]): absence of detectable viable fungi
- restoration of growth of ctr1Δctr4Δ mutant [13]: recover growth

SMILES: O=C(O)CN(CCN(CC(=O)O)CC(=O)O)CC(=O)O [EDTA, ethylenediamine tetraacetic acid]
- growth compared to no treatment at 48 h ([1]; SC medium): decrease in growth
- effect of supplemental Cu on the growth inhibition by the compound [1]: reversed

SMILES: O=C(N/N=C/c1ccccc1O)c1ccncc1 [SIH, salicylaldehyde isonicotinoyl hydrazine]
- Minimum inhibitory concentration (MIC) [1, 14]: higher than 100 μM
- growth with compound in combination with Cu ([1]; with 1 mM Cu, SC medium, 48 h): inhibited growth slightly
